Values after ≈ are worked out from the molar mass of the structure shown. Active and inactive are the calls of the source. The rule behind the calls is not given here.
Columns and labels:
Pichia kudriavzevii [1] = experiment: Antifungal activity against Candida krusei E28 after 24 hrs by broth microdilution method; format: functional; conditions: E28, 24 h
How it was run: (§1)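 Broth microdilution in RPMI 1640 with glutamine, fluconazole as reference. For yeasts, MIC is ≥80% growth reduction (IC80) versus control. For filamentous fungi, the value is expressed as IC50. Readings at 24 and 48 h.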

Klebsiella pneumoniae [2] = experiment: Antibacterial activity against Klebsiella pneumoniae D 11750/08 at 500 micromol/L after 24 to 48 hrs by broth microdilution method; format: functional, organism-based
How it was run: (§2)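 Broth microdilution in Mueller–Hinton broth, compounds dissolved in DMSO, tested over a dilution series from 500 downward. MIC taken as ≥95% growth reduction (IC95) versus drug-free control. Benzylpenicillin comparator. Readings at 24 and 48 h.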

Trichosporon asahii [3] = experiment: Antifungal activity against Trichosporon asahii 1188 after 48 hrs by broth microdilution method; format: functional; conditions: Trichosporon asahii, 1188, 48 h; how it was run: as §1
Candida tropicalis = experiment: Antifungal activity against Candida tropicalis 156 at 500 micromol/L after 24 to 48 hrs by broth microdilution method; format: functional, organism-based; how it was run: as §1
Escherichia coli = experiment: Antibacterial activity against Escherichia coli CCM 4517 at 500 micromol/L after 24 to 48 hrs by broth microdilution method; format: functional, organism-based; how it was run: as §2
Enterococcus sp. = experiment: Antibacterial activity against Enterococcus sp. J 14365/08 at 500 micromol/L after 24 to 48 hrs by broth microdilution method; format: functional, organism-based; how it was run: as §2
Mycobacterium avium [4] = experiment: Antimycobacterial activity against isoniazid, rifampicin, ethambutol and ofloxacin-resistant Mycobacterium avium My 330/88 after 21 days; format: functional; conditions: My 330/88, 504 h
How it was run: (§3)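 Micromethod MIC in Šula's semisynthetic medium at 37 °C. Compounds added in DMSO at 1000 down to 0.032 µmol/L. Isoniazid standard in sterile water at 0.5–250 µmol/L. Inocula: H37Rv 10^3, M. avium 10^5, M. kansasii 10^4. Read at 14 and 21 d, plus 7 d for M. kansasii.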

Mycobacterium kansasii [5] = experiment: Antimycobacterial activity against Mycobacterium kansasii My 235/80 after 14 days; format: functional; conditions: My 235/80, 336 h; how it was run: as §3
Mycobacterium kansasii [6] = experiment: Antimycobacterial activity against Mycobacterium kansasii My 235/80 after 7 days; format: functional; conditions: My 235/80, 168 h; how it was run: as §3
Pichia kudriavzevii [7] = experiment: Antifungal activity against Candida krusei E28 after 48 hrs by broth microdilution method; format: functional; conditions: E28, 48 h; how it was run: as §1
Nakaseomyces glabratus = experiment: Antifungal activity against Candida glabrata 20/I at 500 micromol/L after 24 to 48 hrs by broth microdilution method; format: functional, organism-based; how it was run: as §1
Staphylococcus aureus [8] = experiment: Antibacterial activity against Staphylococcus aureus CCM 4516/08 after 24 hrs by broth microdilution method; format: functional; conditions: CCM 4516/08, 24 h; how it was run: as §2
Mycobacterium kansasii [9] = experiment: Antimycobacterial activity against Mycobacterium kansasii 6509/96 after 7 days; format: functional; conditions: 6509/96, 168 h; how it was run: as §3
Lichtheimia corymbifera [10] = experiment: Antifungal activity against Absidia corymbifera 272 after 48 hrs by broth microdilution method; format: functional; conditions: Lichtheimia corymbifera, 272, 48 h; how it was run: as §1
Klebsiella pneumoniae [11] = experiment: Antibacterial activity against ESBL-positive Klebsiella pneumoniae J 14368/08 at 500 micromol/L after 24 to 48 hrs by broth microdilution method; format: functional, organism-based; how it was run: as §2
[12] = test system: Mycobacterium tuberculosis; experiment: Antimycobacterial activity against Mycobacterium tuberculosis H37Rv My 331/88 after 14 days; format: functional; conditions: H37Rv My 331/88, 336 h; how it was run: as §3
Mycobacterium kansasii [13] = experiment: Antimycobacterial activity against Mycobacterium kansasii My 235/80 after 21 days; format: functional; conditions: My 235/80, 504 h; how it was run: as §3
Lichtheimia corymbifera [14] = experiment: Antifungal activity against Absidia corymbifera 272 after 24 hrs by broth microdilution method; format: functional; conditions: Lichtheimia corymbifera, 272, 24 h; how it was run: as §1
Staphylococcus aureus [15] = experiment: Antibacterial activity against methicillin-resistant Staphylococcus aureus H 5996/08 after 24 hrs by broth microdilution method; format: functional; conditions: H 5996/08, 24 h; how it was run: as §2
Staphylococcus aureus [16] = experiment: Antibacterial activity against Staphylococcus aureus CCM 4516/08 after 48 hrs by broth microdilution method; format: functional; conditions: CCM 4516/08, 48 h; how it was run: as §2
[17] = test system: Staphylococcus epidermidis; experiment: Antibacterial activity against Staphylococcus epidermidis H 6966/08 after 48 hrs by broth microdilution method; format: functional; conditions: H 6966/08, 48 h; how it was run: as §2
Staphylococcus aureus [18] = experiment: Antibacterial activity against methicillin-resistant Staphylococcus aureus H 5996/08 after 48 hrs by broth microdilution method; format: functional; conditions: H 5996/08, 48 h; how it was run: as §2
Mycobacterium kansasii [19] = experiment: Antimycobacterial activity against Mycobacterium kansasii 6509/96 after 21 days; format: functional; conditions: 6509/96, 504 h; how it was run: as §3
Aspergillus fumigatus [20] = experiment: Antifungal activity against Aspergillus fumigatus 231 after 24 hrs by broth microdilution method; format: functional; conditions: Aspergillus fumigatus, 231, 24 h; how it was run: as §1
[21] = test system: Staphylococcus epidermidis; experiment: Antibacterial activity against Staphylococcus epidermidis H 6966/08 after 24 hrs by broth microdilution method; format: functional; conditions: H 6966/08, 24 h; how it was run: as §2
HepG2 = experiment: Cytotoxicity against human HepG2 cells after 24 hrs by CellTiter assay; format: cell-based; conditions: HepG2, 24 h
How it was run: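 HepG2 cells (passage 27–33) in MEM with 10% FBS, L-glutamine and NEAA, seeded at 1×10^4 per well. Treated next day with compounds at 0.1–100 µM (or 0.1–25 µmol/L), triplicates, <1% DMSO, for 24 h at 37 °C, 5% CO2. MTS reagent added for 2 h, absorbance read at 490 nm. IC50 taken against untreated (100%) and 10% DMSO (0%) controls.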

Pseudomonas aeruginosa = experiment: Antibacterial activity against Pseudomonas aeruginosa CCM 1961 at 500 micromol/L after 24 to 48 hrs by broth microdilution method; format: functional, organism-based; how it was run: as §2
[22] = test system: Mycobacterium tuberculosis; experiment: Antimycobacterial activity against Mycobacterium tuberculosis H37Rv My 331/88 after 21 days; format: functional; conditions: H37Rv My 331/88, 504 h; how it was run: as §3
Candida albicans [23] = experiment: Antifungal activity against Candida albicans ATCC 44859 after 48 hrs by broth microdilution method; format: functional; conditions: ATCC 44859, 48 h; how it was run: as §1
[24] = test system: Trichophyton mentagrophytes; experiment: Antifungal activity against Trichophyton mentagrophytes 445 after 72 hrs by broth microdilution method; format: functional; conditions: Trichophyton mentagrophytes, 445, 72 h
How it was run: (§4)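 Filamentous dermatophyte tested by broth microdilution in RPMI 1640 with glutamine, fluconazole as reference. Value expressed as IC50 relative to growth control. Read at 72 and 120 h.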

Aspergillus fumigatus [25] = experiment: Antifungal activity against Aspergillus fumigatus 231 after 48 hrs by broth microdilution method; format: functional; conditions: Aspergillus fumigatus, 231, 48 h; how it was run: as §1
Candida albicans [26] = experiment: Antifungal activity against Candida albicans ATCC 44859 after 24 hrs by broth microdilution method; format: functional; conditions: ATCC 44859, 24 h; how it was run: as §1
Trichosporon asahii [27] = experiment: Antifungal activity against Trichosporon asahii 1188 after 24 hrs by broth microdilution method; format: functional; conditions: Trichosporon asahii, 1188, 24 h; how it was run: as §1
Mycobacterium kansasii [28] = experiment: Antimycobacterial activity against Mycobacterium kansasii 6509/96 after 14 days; format: functional; conditions: 6509/96, 336 h; how it was run: as §3
Mycobacterium avium [29] = experiment: Antimycobacterial activity against isoniazid, rifampicin, ethambutol and ofloxacin-resistant Mycobacterium avium My 330/88 after 14 days; format: functional; conditions: My 330/88, 336 h; how it was run: as §3
[30] = test system: Trichophyton mentagrophytes; experiment: Antifungal activity against Trichophyton mentagrophytes 445 after 120 hrs by broth microdilution method; format: functional; conditions: Trichophyton mentagrophytes, 445, 120 h; how it was run: as §4

Row | SMILES | MIC80 (Pichia kudriavzevii [1]) [µM] | Activity (Klebsiella pneumoniae [2]) | MIC80 (Trichosporon asahii [3]) [µM] | Activity (Candida tropicalis) | Activity (Escherichia coli) | Activity (Enterococcus sp.) | MIC (Mycobacterium avium [4]) [µM] | MIC (Mycobacterium kansasii [5]) [µM] | MIC (Mycobacterium kansasii [6]) [µM] | MIC80 (Pichia kudriavzevii [7]) [µM] | Activity (Nakaseomyces glabratus) | MIC95 (Staphylococcus aureus [8]) [µM] | MIC (Mycobacterium kansasii [9]) [µM] | MIC50 (Lichtheimia corymbifera [10]) [µM] | Activity (Klebsiella pneumoniae [11]) | MIC [12] [µM] | MIC (Mycobacterium kansasii [13]) [µM] | MIC50 (Lichtheimia corymbifera [14]) [µM] | MIC95 (Staphylococcus aureus [15]) [µM] | MIC95 (Staphylococcus aureus [16]) [µM] | also measured
1 | CCOP(=O)(OCC)Oc1cc(Cl)ccc1C(=O)Nc1cccc(C(F)(F)F)c1 | > 500 | inactive | > 500 | inactive | inactive | inactive | 16 (≈ 7.23 µg/mL) | 4 (≈ 1.81 µg/mL) | 2 (≈ 0.904 µg/mL) | > 500 | inactive | 31.2 (≈ 14.1 µg/mL) | 4 (≈ 1.81 µg/mL) | > 500 | inactive | 4 (≈ 1.81 µg/mL) | 4 (≈ 1.81 µg/mL) | > 500 | 31.2 (≈ 14.1 µg/mL) | 62.5 (≈ 28.2 µg/mL) | MIC95 [17]: 31.2 µM (≈ 14.1 µg/mL); MIC95 (Staphylococcus aureus [18]): 62.5 µM (≈ 28.2 µg/mL); MIC (Mycobacterium kansasii [19]): 8 µM (≈ 3.61 µg/mL); MIC50 (Aspergillus fumigatus [20]): > 500 µM; MIC95 [21]: 15.6 µM (≈ 7.06 µg/mL); IC50 (HepG2): 3850 nM; Activity (Pseudomonas aeruginosa): inactive; MIC [22]: 4 µM (≈ 1.81 µg/mL); MIC80 (Candida albicans [23]): > 500 µM; MIC50 [24]: 31.2 µM (≈ 14.1 µg/mL); MIC50 (Aspergillus fumigatus [25]): > 500 µM; MIC80 (Candida albicans [26]): > 500 µM; MIC80 (Trichosporon asahii [27]): > 500 µM; MIC (Mycobacterium kansasii [28]): 8 µM (≈ 3.61 µg/mL); MIC (Mycobacterium avium [29]): 16 µM (≈ 7.23 µg/mL); MIC50 [30]: 31.2 µM (≈ 14.1 µg/mL)
2 | CCOP(=O)(OCC)Oc1ccc(Cl)cc1C(=O)Nc1cccc(Br)c1 | > 500 | inactive | > 500 | inactive | inactive | inactive | 16 (≈ 7.4 µg/mL) | 8 (≈ 3.7 µg/mL) | 4 (≈ 1.85 µg/mL) | > 500 | inactive | 15.6 (≈ 7.23 µg/mL) | 8 (≈ 3.7 µg/mL) | > 500 | inactive | 4 (≈ 1.85 µg/mL) | 8 (≈ 3.7 µg/mL) | > 500 | 31.2 (≈ 14.5 µg/mL) | 31.2 (≈ 14.5 µg/mL) | MIC95 [17]: 31.2 µM (≈ 14.5 µg/mL); MIC95 (Staphylococcus aureus [18]): 62.5 µM (≈ 28.9 µg/mL); MIC (Mycobacterium kansasii [19]): 8 µM (≈ 3.7 µg/mL); MIC50 (Aspergillus fumigatus [20]): > 500 µM; MIC95 [21]: 15.6 µM (≈ 7.23 µg/mL); IC50 (HepG2): 1810 nM; Activity (Pseudomonas aeruginosa): inactive; MIC [22]: 4 µM (≈ 1.85 µg/mL); MIC80 (Candida albicans [23]): > 500 µM; MIC50 [24]: 15.6 µM (≈ 7.23 µg/mL); MIC50 (Aspergillus fumigatus [25]): > 500 µM; MIC80 (Candida albicans [26]): > 500 µM; MIC80 (Trichosporon asahii [27]): > 500 µM; MIC (Mycobacterium kansasii [28]): 8 µM (≈ 3.7 µg/mL); MIC (Mycobacterium avium [29]): 16 µM (≈ 7.4 µg/mL); MIC50 [30]: 15.6 µM (≈ 7.23 µg/mL)

Source: ChEMBL document CHEMBL3102784, “Salicylanilide diethyl phosphates: synthesis, antimicrobial activity and cytotoxicity” (Bioorg Med Chem, 2014)
